# Test results reported in ChEMBL document CHEMBL4371064, “Erythrofordins D and E, two new cassaine-type diterpenes from Erythrophleum suaveolens” (2019).
# Key:
# Format in all cases: functional
# LOX IMVI = assay: Growth inhibition of human LOXIMVI cells incubated for 48 hrs by sulforhodamine B assay
# Summary of the method: (§1)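 Run in the NCI-60 human tumour cell line panel with dose-response testing. GI50 was determined for each cell line from its dose-response data.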
# SK-OV-3 = assay: Growth inhibition of human SKOV3 cells incubated for 48 hrs by sulforhodamine B assay; conditions: SK-OV-3, 48 h; summary of the method: as §1
# EKVX = assay: Growth inhibition of human EKVX cells incubated for 48 hrs by sulforhodamine B assay; summary of the method: as §1
# HCC 2998 = assay: Growth inhibition of human HCC2998 cells incubated for 48 hrs by sulforhodamine B assay; conditions: HCC 2998, 48 h; summary of the method: as §1
# KM12 = assay: Growth inhibition of human KM12 cells incubated for 48 hrs by sulforhodamine B assay; conditions: KM12, 48 h; summary of the method: as §1
# HCT-116 = assay: Growth inhibition of human HCT116 cells incubated for 48 hrs by sulforhodamine B assay; conditions: HCT-116, 48 h; summary of the method: as §1
# SK-MEL-28 = assay: Growth inhibition of human SK-MEL-28 cells incubated for 48 hrs by sulforhodamine B assay; conditions: SK-MEL-28, 48 h; summary of the method: as §1
# A549 = assay: Growth inhibition of human A549/ATCC cells incubated for 48 hrs by sulforhodamine B assay; conditions: A549, 48 h; summary of the method: as §1
# SK-MEL-5 = assay: Growth inhibition of human SK-MEL-5 cells incubated for 48 hrs by sulforhodamine B assay; conditions: SK-MEL-5, 48 h; summary of the method: as §1
# U-251 = assay: Growth inhibition of human U251 cells incubated for 48 hrs by sulforhodamine B assay; conditions: U-251, 48 h
# Summary of the method: (§2)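 Tested in the NCI 60-human-tumour-cell-line screen using the five-dose format. GI₅₀ was derived from each cell line's dose-response. TGI and LC₅₀ were derived from the same dose-response data.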
# Malme-3M = assay: Growth inhibition of human MALME-3M cells incubated for 48 hrs by sulforhodamine B assay; summary of the method: as §1
# MDA-MB-231 = assay: Growth inhibition of human MDA-MB-231 cells incubated for 48 hrs by sulforhodamine B assay; conditions: MDA-MB-231, 48 h; summary of the method: as §1
# HCT-15 = assay: Growth inhibition of human HCT15 cells incubated for 48 hrs by sulforhodamine B assay; conditions: HCT-15, 48 h; summary of the method: as §1
# SF-539 = assay: Growth inhibition of human SF539 cells incubated for 48 hrs by sulforhodamine B assay; conditions: SF-539, 48 h; summary of the method: as §1
# CAKI-1 = assay: Growth inhibition of human Caki1 cells incubated for 48 hrs by sulforhodamine B assay; conditions: CAKI-1, 48 h; summary of the method: as §1
# TK-10 = assay: Growth inhibition of human TK10 cells incubated for 48 hrs by sulforhodamine B assay; conditions: TK-10, 48 h; summary of the method: as §2
# A498 = assay: Growth inhibition of human A498 cells incubated for 48 hrs by sulforhodamine B assay; conditions: A498, 48 h
# Summary of the method: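 Run within the NCI-60 human tumour cell line panel as a dose-response screen. For each cell line the readouts are GI50, TGI and LC50. Per-line log values also feed a mean-graph analysis, in which the arithmetic mean of the log values across all lines is subtracted from each line's log value.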
# SK-MEL-2 = assay: Growth inhibition of human SK-MEL-2 cells incubated for 48 hrs by sulforhodamine B assay; conditions: SK-MEL-2, 48 h; summary of the method: as §1
# RPMI-8226 = assay: Growth inhibition of human RPMI8226 cells incubated for 48 hrs by sulforhodamine B assay; conditions: RPMI-8226, 48 h; summary of the method: as §1
# OVCAR-8 = assay: Growth inhibition of human OVCAR8 cells incubated for 48 hrs by sulforhodamine B assay; conditions: OVCAR-8, 48 h; summary of the method: as §1
# SF-268 = assay: Growth inhibition of human SF268 cells incubated for 48 hrs by sulforhodamine B assay; conditions: SF-268, 48 h; summary of the method: as §1
# OVCAR-4 = assay: Growth inhibition of human OVCAR4 cells incubated for 48 hrs by sulforhodamine B assay; conditions: OVCAR-4, 48 h; summary of the method: as §1
# IGROV-1 = assay: Growth inhibition of human IGROV1 cells incubated for 48 hrs by sulforhodamine B assay; conditions: IGROV-1, 48 h; summary of the method: as §1
# NCI-H226 = assay: Growth inhibition of human NCI-H226 cells incubated for 48 hrs by sulforhodamine B assay; conditions: NCI-H226, 48 h; summary of the method: as §1
# UACC-257 = assay: Growth inhibition of human UACC257 cells incubated for 48 hrs by sulforhodamine B assay; conditions: UACC-257, 48 h; summary of the method: as §2
# ACHN = assay: Growth inhibition of human ACHN cells incubated for 48 hrs by sulforhodamine B assay; summary of the method: as §1
# NCI-H23 = assay: Growth inhibition of human NCI-H23 cells incubated for 48 hrs by sulforhodamine B assay; conditions: NCI-H23, 48 h; summary of the method: as §1
# Hs-578T = assay: Growth inhibition of human Hs578T cells incubated for 48 hrs by sulforhodamine B assay; summary of the method: as §1
# 786-0 = assay: Growth inhibition of human 786-0 cells incubated for 48 hrs by sulforhodamine B assay; conditions: 786-0, 48 h; summary of the method: as §1
smiles,measurement,setting,value
COC(=O)/C=C1\CC[C@H]2[C@@H](CC(=O)[C@H]3C(C)(C)[C@@H](O)CC[C@]23C)[C@H]1C,GI50,LOX IMVI,2 µM
same,LC50,LOX IMVI,> 34.7 µM
same,TGI,LOX IMVI; read-out: pTGI (converted),9.55 µM
same,GI50,SK-OV-3,8.51 µM
same,LC50,SK-OV-3,> 34.7 µM
same,TGI,SK-OV-3; read-out: pTGI (converted),22.9 µM
same,GI50,EKVX,0.871 µM
same,LC50,EKVX,11 µM
same,TGI,EKVX; read-out: pTGI (converted),2.69 µM
same,GI50,HCC 2998,10.7 µM
same,LC50,HCC 2998,> 34.7 µM
same,TGI,HCC 2998; read-out: pTGI (converted),> 34.7 µM
same,GI50,KM12,11 µM
same,LC50 (concentration killing 50% of cells),KM12,> 34.7 µM
same,TGI,KM12; read-out: pTGI,> 34.7 µM
same,GI50,HCT-116,1.41 µM
same,LC50,HCT-116,> 34.7 µM
same,TGI,HCT-116; read-out: pTGI (converted),6.31 µM
same,GI50,SK-MEL-28,9.33 µM
same,LC50,SK-MEL-28,> 34.7 µM
same,TGI,SK-MEL-28; read-out: pTGI (converted),33.1 µM
same,GI50,A549,0.603 µM
same,LC50,A549,2.09 µM
same,TGI,A549; read-out: pTGI (converted),1.12 µM
same,GI50,SK-MEL-5,1.29 µM
same,LC50,SK-MEL-5,25.7 µM
same,TGI,SK-MEL-5; read-out: pTGI (converted),5.75 µM
same,GI50,U-251,1.7 µM
same,LC50,U-251,19.5 µM
same,TGI,U-251; read-out: pTGI (converted),6.76 µM
same,GI50,Malme-3M,1.48 µM
same,LC50,Malme-3M,24.5 µM
same,TGI,Malme-3M; read-out: pTGI (converted),7.08 µM
same,GI50,MDA-MB-231,10.2 µM
same,LC50,MDA-MB-231,> 34.7 µM
same,TGI,MDA-MB-231; read-out: pTGI (converted),> 34.7 µM
same,GI50,HCT-15,4.07 µM
same,LC50,HCT-15,30.2 µM
same,TGI,HCT-15; read-out: pTGI (converted),11 µM
same,GI50,SF-539,1.35 µM
same,LC50,SF-539,16.2 µM
same,TGI,SF-539; read-out: pTGI (converted),5.5 µM
same,GI50,CAKI-1,1.38 µM
same,LC50,CAKI-1,> 34.7 µM
same,TGI,CAKI-1; read-out: pTGI (converted),6.76 µM
same,GI50,TK-10,1.48 µM
same,LC50 (lethal concentration killing 50% of cells),TK-10,> 34.7 µM
same,TGI,TK-10; read-out: pTGI (converted),7.94 µM
same,LC50,A498,> 34.7 µM
same,TGI,A498; read-out: pTGI (converted),14.8 µM
same,GI50,SK-MEL-2,7.41 µM
same,LC50 (concentration killing 50% of cells),SK-MEL-2,> 34.7 µM
same,TGI,SK-MEL-2; read-out: pTGI (converted),28.8 µM
same,GI50,RPMI-8226,8.91 µM
same,LC50,RPMI-8226,> 34.7 µM
same,TGI,RPMI-8226; read-out: pTGI (converted),> 34.7 µM
same,GI50,OVCAR-8,1.38 µM
same,LC50,OVCAR-8,> 34.7 µM
same,TGI,OVCAR-8; read-out: pTGI (converted),7.24 µM
same,GI50,SF-268,1.17 µM
same,LC50,SF-268,14.5 µM
same,TGI,SF-268; read-out: pTGI (converted),4.47 µM
same,GI50,OVCAR-4,3.72 µM
same,LC50,OVCAR-4,> 34.7 µM
same,TGI,OVCAR-4; read-out: pTGI (converted),12.3 µM
same,GI50,IGROV-1,3.8 µM
same,LC50,IGROV-1,> 34.7 µM
same,TGI,IGROV-1; read-out: pTGI (converted),22.4 µM
same,GI50,NCI-H226,4.79 µM
same,LC50,NCI-H226,25.1 µM
same,TGI,NCI-H226; read-out: pTGI (converted),11 µM
same,GI50,UACC-257,6.03 µM
same,LC50,UACC-257,> 34.7 µM
same,TGI,UACC-257; read-out: pTGI (converted),16.2 µM
same,GI50,ACHN,0.794 µM
same,LC50,ACHN,10 µM
same,TGI,ACHN; read-out: pTGI (converted),2.19 µM
same,GI50,NCI-H23,1.23 µM
same,LC50,NCI-H23,> 34.7 µM
same,TGI,NCI-H23; read-out: pTGI (converted),7.76 µM
same,GI50,Hs-578T,0.955 µM
same,LC50,Hs-578T,> 34.7 µM
same,TGI,Hs-578T; read-out: pTGI (converted),3.39 µM
same,GI50,786-0,1.12 µM
same,LC50,786-0,24.5 µM
same,TGI,786-0; read-out: pTGI (converted),4.27 µM
